Assay results as given in paper PMC5592695 (Journal of medicinal chemistry, 2016).

What was measured:
[1] = tested on: R4A antibody binding to murine glomeruli; assay: Kidney glomeruli R4A binding assay; parameters: species or system mouse; settings: R4A 20 µg/mL preincubated with compound at 50 µM
Outline: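 Glomeruli isolated from mice and adhered to glass slides. R4A was preincubated with test compound for 1 h at 37 °C, then applied to the glomeruli for 1 h at room temperature. Slides were washed with PBS. Bound antibody was detected with FITC-conjugated anti-mouse IgG and imaged by fluorescence microscopy.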

[2] = tested on: R4A monoclonal antibody (anti-dsDNA) binding to DWEYS peptide; assay: Competitive inhibition ELISA: R4A antibody binding to DWEYS-coated plates; parameters: species or system mouse
Outline: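 D-DWEYS peptide at 20 µg/mL in PBS pH 7.2 coated overnight at 37 °C, uncovered; blocked with 3% BSA/PBS 1 h at 37 °C. R4A (20 µg/mL) preincubated with test compound at varying concentrations 1 h at 37 °C, then added to washed wells 1 h at 37 °C. AP-goat anti-mouse IgG 1:1000, 1 h RT; pNPP substrate 30–60 min; absorbance at 405 nm.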

[3] = tested on: NZB/W F1 mice (SLE model); assay: NZB/W F1 lupus model efficacy testing; format: in vivo, mouse
Outline: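 Female NZB/W F1 mice, randomised to groups (initially n = 10/group), dosed from 22 weeks of age, before severe proteinuria, with test compound or vehicle at 5 mg kg−1 day−1 as two daily ip injections (2.5 mL/kg each). Weekly body weight; proteinuria every 2 weeks; serum stored at −70 °C. Blinded kidney histology scored glomerular sclerosis, cellularity, crescents and interstitial inflammation.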

[4] = tested on: R4A antibody neurotoxicity in hippocampal neurons; assay: Neurotoxicity model: R4A injected into hippocampus, TUNEL staining; format: in vivo; settings: R4A 20 µg/mL preincubated with 50 µM compound, injected into mouse hippocampus
Outline: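 Male C57BL/6 mice (30–34 g) under 2.5% avertin ip received a 2 µL stereotaxic injection into the dorsal hippocampus (CA1) of R4A (20 µg/mL) preincubated with vehicle or test compound (50 µM).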

[5] = Preliminary pharmacokinetics after intravenous or oral dosing; format: in vivo; settings: iv 1 mg/kg or oral gavage 10 mg/kg, male CD-1 mice
[6] = 5 mg/kg chronic dosing, NZB/W F1 mice, versus vehicle

| Compound | R4A binding to glomerular antigens [1] | Inhibition of R4A / anti-dsDNA antibody binding in ELISA (qualitative) [2] | Neurotoxic effect of R4A (TUNEL staining, neuronal apoptosis) [4] | also measured |
| --- | --- | --- | --- | --- |
| Cc1c(O)cccc1C(=O)N[C@@H](CSc1ccccc1)[C@H](O)CN1C[C@H]2CCCC[C@H]2C[C@H]1C(=O)NC(C)(C)C [Compound 2, nelfinavir, reference compound] | diminished binding to glomerular antigens | dose-dependently inhibited the binding of anti-dsDNA antibodies to target antigens |  |  |
| Cc1cccc(C)c1OCC(=O)N[C@@H](Cc1ccccc1)[C@@H](O)C[C@H](Cc1ccccc1)NC(=O)[C@H](C(C)C)N1CCCNC1=O [Compound 3, lopinavir] |  | dose-dependently inhibited the binding of anti-dsDNA antibodies to target antigens |  |  |
| CC(C)(C)NC[C@@H]1CC2CCCCC2CN1C[C@@H](O)[C@H](Cc1ccccc1)NC[C@H](CCN)NCC1Nc2ccccc2CC1O (stereo partly drawn) [Compound 5, 2-{[3-Amino-1-({1-benzyl-3-[3-(tert-butylamino-methyl)-octahydro-isoquinolin-2-yl]-2-hydroxy-propylamino}-methyl)-propylamino]-methyl}-1,2,3,4-tetrahydro-quinolin-3-ol] | decreased the binding of R4A to kidney tissue |  | abrogated this neurotoxic effect | Onset of disease ([3]; 5 mg kg−1 day−1 b.i.d. ip, NZB/W F1 mice): delayed onset of disease (26–36 weeks); Body weights versus vehicle ([3]; 5 mg kg−1 day−1 in two daily ip injections, female NZB/W F1 mice from 22 weeks of age): similar; Kidney histology [3, 6]: preserved histology; Mouse IgG staining (autoantibody deposition) in glomeruli [3, 6]: significantly less staining for mouse IgG; Serum anti-DWEYS reactivity ([3]; 5 mg/kg chronic dosing, NZB/W F1 mice, versus vehicle sera): higher anti-DWEYS reactivity; Combined kidney pathology score ([3]; blinded histopathology, 60 weeks, versus vehicle, p < 0.05): significantly lower standard combined pathology scores; PK profile (comparative) [5]: exhibited the best PK profile; Tolerability in PK study [5]: well tolerated at the administered dose levels |
| Cc1c(O)cccc1CN[C@@H](CSc1ccccc1)[C@H](O)CN1C[C@H]2CCCC[C@H]2C[C@H]1CNC(C)(C)C [Compound 6, 3-({3-[3-(tert-Butylaminomethyl)octahydroisoquinolin-2-yl]-2-hydroxy-1-phenylsulfanylmethylpropylamino}methyl)-2-methylphenol] | decreased the binding of R4A to kidney tissue |  | abrogated this neurotoxic effect |  |
| CNCCCN[C@H](CN[C@@H](Cc1ccccc1)C[C@H](O)[C@H](Cc1ccccc1)NCCOc1c(C)cccc1C)C(C)C [Compound 7, 2-[2-(2,6-Dimethylphenoxy)ethylamino]-5-[3-methyl-2-(3-methylaminopropylamino)butylamino]-1,6-diphenylhexan-3-ol] | decreased the binding of R4A to kidney tissue |  |  |  |
| saquinavir [Compound 1, reference compound] | diminished binding to glomerular antigens | dose-dependently inhibited the binding of anti-dsDNA antibodies to target antigens |  |  |
